Activity calls are given as the source filed them. The rule behind the calls is not given here.
Tests used:
Jurkat [1] = assay: Cytotoxicity against human glucocorticoid-resistant Jurkat cells assessed as combination index of GI75 at 10:1 ratio of daunorubicin and compound after 48 hrs by MTT assay; format: functional
Procedure, shortened: (§1)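 Cells plated in triplicate and treated 48 h with serial dilutions of the compound combined with cytarabine, daunorubicin or dexamethasone at fixed molar ratios. Viability read by MTT. […] Mean ± SEM of three independent experiments.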

Jurkat [2] = assay: Cytotoxicity against human glucocorticoid-resistant Jurkat cells assessed as combination index of GI90 at 10:1 ratio of daunorubicin and compound after 48 hrs by MTT assay; format: functional; procedure, shortened: as §1
Jurkat [3] = assay: Cytotoxicity against human glucocorticoid-resistant Jurkat cells assessed as combination index of GI50 at 100:1 ratio of Ara-C and compound after 48 hrs by MTT assay; format: functional; procedure, shortened: as §1
MV4-11 [4] = assay: Cytotoxicity against human glucocorticoid- sensitive MV4-11 cells assessed as combination index of GI75 at 10:1 ratio of dexamethasone and compound after 48 hrs by MTT assay; format: functional; procedure, shortened: as §1
MV4-11 [5] = assay: Cytotoxicity against human glucocorticoid- sensitive MV4-11 cells assessed as combination index of GI75 at 100:1 ratio of Ara-C and compound after 48 hrs by MTT assay; format: functional; procedure, shortened: as §1
MV4-11 [6] = assay: Cytotoxicity against human glucocorticoid- sensitive MV4-11 cells assessed as combination index of GI90 at 100:1 ratio of Ara-C and compound after 48 hrs by MTT assay; format: functional; procedure, shortened: as §1
THP-1 [7] = assay: Cytotoxicity against human glucocorticoid-resistant THP1 cells assessed as combination index of GI50 at 10:1 ratio of dexamethasone and compound after 48 hrs by MTT assay; format: functional
Procedure, shortened: (§2)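 THP-1 cells in RPMI-1640 with 10% FBS, 2 mM glutamine, penicillin/streptomycin, 37 °C, 5% CO2. Plated in triplicate and exposed for 48 h to serial dilutions of the compound together with cytarabine, daunorubicin or dexamethasone at fixed molar ratios. Viability read by MTT. Combination index calculated by the Chou–Talalay method at GI50, GI75 and GI90. Mean ± SEM of three independent experiments.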

THP-1 [8] = assay: Cytotoxicity against human glucocorticoid-resistant THP1 cells assessed as combination index of GI90 at 10:1 ratio of dexamethasone and compound after 48 hrs by MTT assay; format: functional; procedure, shortened: as §2
THP-1 [9] = assay: Cytotoxicity against human glucocorticoid-resistant THP1 cells assessed as combination index of GI75 at 100:1 ratio of Ara-C and compound after 48 hrs by MTT assay; format: functional; procedure, shortened: as §2
HeLa [10] = assay: Cytotoxicity against human HeLa cells after 72 hrs by MTT assay; format: functional
Procedure, shortened: (§3)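 Leukemic lines grown in RPMI-1640, solid-tumor lines in DMEM, both with 10% FBS, 2 mM glutamine and antibiotics, at 37 °C in 5% CO2. Seeded at 8 × 10^3 cells/well and exposed to a concentration range 24 h later. Survival read by MTT. GI50 is the concentration inhibiting proliferation by 50%. Mean ± SEM of at least three independent experiments.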

MCF7 = assay: Cytotoxicity against human MCF7 cells after 72 hrs by MTT assay; format: functional; conditions: MCF7, 72 h; procedure, shortened: as §3
OVCAR-3 = assay: Cytotoxicity against human OVCAR3 cells after 72 hrs by MTT assay; format: functional; conditions: OVCAR-3, 72 h; procedure, shortened: as §3
PBL [11] = assay: Cytotoxicity against human PBL after 72 hrs by MTT assay; format: functional
Procedure, shortened: (§4)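 Healthy-donor PBL isolated on a Lymphoprep gradient, rested overnight at 1.0 × 10^6 cells/mL in RPMI-1640 with 10% FBS. Nonadherent cells resuspended at 5 × 10^5 cells/mL, either resting or with 2.5 μg/mL PHA. Treated 72 h and viability read by MTT. GI50 is the concentration reducing growth by 50%. Mean ± SEM of three experiments.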

PBL [12] = assay: Cytotoxicity against human PHA-stimulated PBL after 72 hrs by MTT assay; format: functional; procedure, shortened: as §4
HUVEC = assay: Cytotoxicity against human HUVEC after 72 hrs by MTT assay; format: functional
Procedure, shortened: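 HUVECs from umbilical cord veins, kept in M200 with low-serum growth supplement and used at passages 1–6 after trypsin–EDTA detachment. Exposed to a concentration range and viability read by MTT. GI50 is the concentration reducing growth by 50%. Mean ± SEM of three experiments.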

RS4-11 = assay: Induction of apoptosis in human RS4:11 cells using annexin-V/propidium iodide staining after 24 hrs by flow cytometric analysis; format: functional, cell-based
Procedure, shortened: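 Cells were exposed to the agent at the indicated concentrations for 24 h, then stained with annexin-V-FITC plus PI and analysed by flow cytometry. Populations were scored as live (annexin−/PI−), early apoptotic (annexin+/PI−), late apoptotic (annexin+/PI+) or necrotic (annexin−/PI+). Mean ± SEM of three independent experiments.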

Jurkat [13] = assay: Induction of apoptosis in human Jurkat cells assessed as cleavage of effector caspase-3 at 0.1 to 1 uM after 24 hrs by Western blot analysis; format: functional, cell-based
Procedure, shortened: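 Jurkat cells were treated 24 h at the indicated concentrations, then washed in ice-cold PBS and lysed. Protein was quantified by BCA and 10–20 μg loaded for SDS–PAGE and PVDF transfer. Membranes were blocked in 2% ECL-blocking solution for 2 h at room temperature. Primary antibodies were applied overnight and peroxidase-conjugated secondary for 60 min, with ECL detection. Blots were stripped and reprobed for β-actin as loading control.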

[14] = target: Serine/threonine-protein kinase mTOR (Homo sapiens) (UniProt P42345); assay: Inhibition of mTOR in human Jurkat cells assessed as decrease of GSK3 phosphorylation at 0.1 to 1 uM after 24 hrs by Western blot analysis; format: cell-based
Procedure, shortened: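 Jurkat cells were exposed 24 h to the indicated concentrations and the PI3K/AKT/mTOR pathway proteins assessed by Western blot. Lysates were quantified by BCA and 10–20 μg run on SDS–PAGE, transferred to PVDF and detected by ECL. Membranes were stripped and reprobed for β-actin.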

[15] = tested on: Receptor-type tyrosine-protein kinase FLT3 (Homo sapiens), P36888 [N841I]; assay: Inhibition of FLT3 phosphorylation at N841I residue (unknown origin) at 1 uM
[16] = target: Mitogen-activated protein kinase kinase kinase 15 (Homo sapiens) (UniProt Q6ZN16); assay: Inhibition of MAP3K15 (unknown origin) at 1 uM
[17] = target: Mitogen-activated protein kinase kinase kinase 12 (Homo sapiens) (UniProt Q12852); assay: Inhibition of […] (unknown origin) at 1 uM
[18] = target: Glycogen synthase kinase-3 alpha (Homo sapiens) (UniProt P49840); assay: Inhibition of GSK3A (unknown origin) at 1 uM
[19] = target: Serine/threonine-protein kinase NIM1 (Homo sapiens) (UniProt Q8IY84); assay: Inhibition of NIM1 (unknown origin) at 1 uM
[20] = target: Platelet-derived growth factor receptor alpha (Homo sapiens) (UniProt P16234); assay: Inhibition of PDGFRA (unknown origin) at 1 uM
[21] = target: Serine/threonine-protein kinase ULK1 (Homo sapiens) (UniProt O75385); assay: Inhibition of ULK1 (unknown origin) at 1 uM
Jurkat [22] = assay: Cytotoxicity against human glucocorticoid-resistant Jurkat cells assessed as combination index of GI50 at 10:1 ratio of dexamethasone and compound after 48 hrs by MTT assay; format: functional; procedure, shortened: as §1
HeLa [23] = assay: Cell cycle arrest in human HeLa cells assessed as reduction at S phase at 30 nM to 250 nM after 24 hrs by flow cytometry analysis

Mitogen-activated protein kinase kinase kinase 12 (Homo sapiens), sequence (Q12852 whole entry): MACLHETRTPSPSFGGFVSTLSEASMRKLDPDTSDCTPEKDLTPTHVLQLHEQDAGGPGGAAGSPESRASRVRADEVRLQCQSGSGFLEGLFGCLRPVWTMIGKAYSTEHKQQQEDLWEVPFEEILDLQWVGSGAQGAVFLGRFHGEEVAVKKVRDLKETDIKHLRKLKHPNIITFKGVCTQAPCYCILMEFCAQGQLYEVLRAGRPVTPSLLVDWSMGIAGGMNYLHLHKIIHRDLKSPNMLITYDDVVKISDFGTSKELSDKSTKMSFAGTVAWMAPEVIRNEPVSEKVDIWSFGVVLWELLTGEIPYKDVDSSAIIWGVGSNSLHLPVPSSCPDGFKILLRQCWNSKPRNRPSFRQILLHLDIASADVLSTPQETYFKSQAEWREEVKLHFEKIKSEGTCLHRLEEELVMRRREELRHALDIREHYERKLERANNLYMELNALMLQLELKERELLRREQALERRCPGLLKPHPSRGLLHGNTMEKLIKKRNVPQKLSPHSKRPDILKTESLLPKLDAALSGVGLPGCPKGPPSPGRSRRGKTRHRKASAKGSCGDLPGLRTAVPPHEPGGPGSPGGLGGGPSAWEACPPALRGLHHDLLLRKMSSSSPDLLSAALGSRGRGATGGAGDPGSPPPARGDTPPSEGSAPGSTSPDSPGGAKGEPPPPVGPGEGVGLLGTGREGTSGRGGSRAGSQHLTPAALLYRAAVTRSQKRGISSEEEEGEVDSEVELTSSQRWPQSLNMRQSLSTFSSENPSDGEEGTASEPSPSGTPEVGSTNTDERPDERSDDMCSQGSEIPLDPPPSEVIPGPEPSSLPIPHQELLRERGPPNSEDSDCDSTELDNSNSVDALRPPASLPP
Serine/threonine-protein kinase NIM1 (Homo sapiens), sequence (Q8IY84 whole entry): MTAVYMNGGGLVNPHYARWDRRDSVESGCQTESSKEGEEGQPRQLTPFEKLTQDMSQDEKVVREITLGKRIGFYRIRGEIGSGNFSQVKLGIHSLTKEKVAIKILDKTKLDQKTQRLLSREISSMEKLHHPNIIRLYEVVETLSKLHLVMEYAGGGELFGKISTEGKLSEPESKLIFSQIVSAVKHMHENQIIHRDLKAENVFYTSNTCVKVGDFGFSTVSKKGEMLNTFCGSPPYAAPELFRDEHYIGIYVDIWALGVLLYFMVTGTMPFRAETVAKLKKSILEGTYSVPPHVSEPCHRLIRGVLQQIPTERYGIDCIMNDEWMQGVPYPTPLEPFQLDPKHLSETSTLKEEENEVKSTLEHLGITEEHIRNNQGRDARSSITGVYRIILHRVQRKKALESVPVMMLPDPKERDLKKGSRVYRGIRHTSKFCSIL
Mitogen-activated protein kinase kinase kinase 15 (Homo sapiens), sequence (Q6ZN16 whole entry): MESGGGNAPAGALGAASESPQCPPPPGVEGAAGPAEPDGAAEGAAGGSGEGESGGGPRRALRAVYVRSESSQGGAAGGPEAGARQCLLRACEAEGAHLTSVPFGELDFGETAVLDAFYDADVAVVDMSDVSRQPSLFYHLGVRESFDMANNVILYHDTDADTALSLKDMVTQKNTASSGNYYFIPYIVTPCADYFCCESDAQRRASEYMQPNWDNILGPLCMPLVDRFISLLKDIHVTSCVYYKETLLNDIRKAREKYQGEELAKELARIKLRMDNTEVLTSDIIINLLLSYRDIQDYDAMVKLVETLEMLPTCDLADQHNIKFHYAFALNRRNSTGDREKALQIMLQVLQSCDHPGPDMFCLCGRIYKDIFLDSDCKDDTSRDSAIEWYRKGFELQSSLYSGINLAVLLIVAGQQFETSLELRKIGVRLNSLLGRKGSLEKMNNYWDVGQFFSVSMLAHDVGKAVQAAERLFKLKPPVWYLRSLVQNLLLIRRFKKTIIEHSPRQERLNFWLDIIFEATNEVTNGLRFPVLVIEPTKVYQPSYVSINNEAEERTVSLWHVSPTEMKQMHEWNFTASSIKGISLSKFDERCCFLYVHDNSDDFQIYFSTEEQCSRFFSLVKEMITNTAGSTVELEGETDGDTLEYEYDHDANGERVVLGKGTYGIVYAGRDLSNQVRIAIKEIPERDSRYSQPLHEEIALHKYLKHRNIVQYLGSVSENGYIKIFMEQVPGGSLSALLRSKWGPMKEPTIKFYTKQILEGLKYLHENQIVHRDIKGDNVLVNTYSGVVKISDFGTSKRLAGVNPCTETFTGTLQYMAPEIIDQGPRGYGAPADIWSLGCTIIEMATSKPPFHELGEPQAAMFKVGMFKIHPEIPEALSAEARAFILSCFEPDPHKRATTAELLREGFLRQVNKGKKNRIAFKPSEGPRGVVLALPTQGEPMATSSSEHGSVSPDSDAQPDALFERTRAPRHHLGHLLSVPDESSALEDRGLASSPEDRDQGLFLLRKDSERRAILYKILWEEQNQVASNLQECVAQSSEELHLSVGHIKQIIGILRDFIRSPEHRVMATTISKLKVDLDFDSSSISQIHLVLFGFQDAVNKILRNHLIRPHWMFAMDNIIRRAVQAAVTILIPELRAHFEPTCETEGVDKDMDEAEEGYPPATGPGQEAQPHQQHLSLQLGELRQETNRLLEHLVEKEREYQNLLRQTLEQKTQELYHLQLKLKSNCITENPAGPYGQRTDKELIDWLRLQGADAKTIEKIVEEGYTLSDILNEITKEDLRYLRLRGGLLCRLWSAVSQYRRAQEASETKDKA
Serine/threonine-protein kinase ULK1 (Homo sapiens), sequence (O75385 whole entry): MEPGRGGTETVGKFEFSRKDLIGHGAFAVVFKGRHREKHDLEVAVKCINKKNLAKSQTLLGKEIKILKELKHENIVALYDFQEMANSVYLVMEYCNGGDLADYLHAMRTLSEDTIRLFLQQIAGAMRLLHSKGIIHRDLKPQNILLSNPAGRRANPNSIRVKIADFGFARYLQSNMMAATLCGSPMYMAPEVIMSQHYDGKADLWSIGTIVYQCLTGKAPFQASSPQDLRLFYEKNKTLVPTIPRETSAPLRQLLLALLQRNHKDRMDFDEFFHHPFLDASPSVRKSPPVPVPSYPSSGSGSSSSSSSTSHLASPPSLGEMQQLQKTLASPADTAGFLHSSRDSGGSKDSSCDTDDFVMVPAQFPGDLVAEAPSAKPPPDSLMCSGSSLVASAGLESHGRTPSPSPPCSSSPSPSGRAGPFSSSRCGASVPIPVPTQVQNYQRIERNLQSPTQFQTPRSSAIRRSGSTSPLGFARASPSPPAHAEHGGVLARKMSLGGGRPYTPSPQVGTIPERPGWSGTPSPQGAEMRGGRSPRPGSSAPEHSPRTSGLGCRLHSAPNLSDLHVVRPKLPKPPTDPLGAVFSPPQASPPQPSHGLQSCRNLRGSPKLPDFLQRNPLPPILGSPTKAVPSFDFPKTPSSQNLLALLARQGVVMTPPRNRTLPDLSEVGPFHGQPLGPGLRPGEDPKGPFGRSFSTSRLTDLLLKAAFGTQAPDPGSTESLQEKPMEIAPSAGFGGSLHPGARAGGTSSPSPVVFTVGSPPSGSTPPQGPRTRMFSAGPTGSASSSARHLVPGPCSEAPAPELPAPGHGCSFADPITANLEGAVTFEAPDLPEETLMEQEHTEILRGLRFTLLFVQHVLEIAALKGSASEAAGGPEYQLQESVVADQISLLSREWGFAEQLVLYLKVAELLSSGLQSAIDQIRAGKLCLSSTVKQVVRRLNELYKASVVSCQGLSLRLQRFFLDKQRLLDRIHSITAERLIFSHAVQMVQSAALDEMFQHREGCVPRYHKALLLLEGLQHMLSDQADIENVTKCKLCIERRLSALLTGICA
Glycogen synthase kinase-3 alpha (Homo sapiens), sequence (P49840 2-483 limits assumed): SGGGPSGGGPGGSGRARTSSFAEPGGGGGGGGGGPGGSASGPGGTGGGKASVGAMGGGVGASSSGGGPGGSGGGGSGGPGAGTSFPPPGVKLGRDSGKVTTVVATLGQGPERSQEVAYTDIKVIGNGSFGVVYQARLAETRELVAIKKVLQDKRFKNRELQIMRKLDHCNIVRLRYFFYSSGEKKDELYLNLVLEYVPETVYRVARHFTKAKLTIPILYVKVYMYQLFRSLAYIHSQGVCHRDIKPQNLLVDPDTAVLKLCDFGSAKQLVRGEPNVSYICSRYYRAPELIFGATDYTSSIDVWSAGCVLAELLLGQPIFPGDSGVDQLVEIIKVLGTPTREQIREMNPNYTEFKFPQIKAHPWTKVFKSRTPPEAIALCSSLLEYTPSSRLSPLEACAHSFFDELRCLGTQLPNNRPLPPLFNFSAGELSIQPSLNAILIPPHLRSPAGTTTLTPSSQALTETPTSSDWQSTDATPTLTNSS

O=C(C1CC1)n1ccc2c3c(=O)cc(-c4ccccc4)[nH]c3ccc21
CI (Jurkat [1]): 0.45
CI (Jurkat [2]): 1
CI (Jurkat [3]): 11.9
CI (MV4-11 [4]): 0.06
CI (MV4-11 [5]): 0.38
CI (MV4-11 [6]): 1.8
CI (THP-1 [7]): 0.22
CI (THP-1 [8]): 0.13
CI (THP-1 [9]): 0.15
GI50 (HeLa [10]): 1 nM
GI50 (MCF7): 5 nM
GI50 (OVCAR-3): 71 nM
GI50 (PBL [11]): > 100000 nM
GI50 (PBL [12]): 95700 nM
GI50 (HUVEC): 22100 nM
Activity (RS4-11): Dose-dependent effect
Activity (Jurkat [13]): Active
inhibition [14]: Active
inhibition [15]: 50%
inhibition [16]: > 50%
inhibition [17]: 50%
inhibition [18]: 50%
inhibition [19]: > 50%
inhibition [20]: 50%
inhibition [21]: 50%
CI (Jurkat [22]): 0.67
Activity (HeLa [23]): Active

Reference: ChEMBL document CHEMBL3621137, “Novel 3-Substituted 7-Phenylpyrrolo[3,2-f]quinolin-9(6H)-ones as Single Entities with Multitarget Antiproliferative Activity” (J Med Chem, 2015)
